# Experimental data reported in ChEMBL document CHEMBL4020844, “Regio- and Stereospecific Synthesis of Oridonin D-Ring Aziridinated Analogues for the Treatment of Triple-Negative Breast Cancer via Mediated Irreversible Covalent Warheads” (J Med Chem, 2018).
# pIC50: −log10 of the molar value. Active and inactive are the calls of the source. The rule behind the calls is not given here.
# Key:
# [1] = Drug level in pH 7.4 deuterated phosphate buffer treated with (2R,3'S,3a'R,3a1'R,6a'R,7'S,11'S,11a'S)-7',11'-Dihydroxy-5',5',8',8'-tetramethyldecahydro-2'H-spiro[aziridine-2,15'-[6a,11a]-(epoxymethano)[3,3a1]ethanophenanthro[1,10-de][1,3]dioxin]-14'-one at 10 mg after 5 hrs in presence of 1.5 to 2 equiv of GSH by HRMS analysis
# [2] = Glutathione reactivity in pH 7.4 deuterated phosphate buffer at 10 mg after 20 hrs in presence of 1.5 to 2 equiv of GSH by 1H NMR analysis
# [3] = Stability in human microsomes; assay type: ADME, Microsome
# [4] = Glutathione reactivity in pH 7.4 deuterated phosphate buffer assessed as GSH adduct formation at 10 mg up to 10 mins in presence of 1.5 to 2 equiv of GSH by HRMS analysis
# [5] = tested on: Plasma; assay: Stability in rat plasma up to 5 hrs; assay type: ADME, cell-free
# [6] = tested on: Plasma; assay: Stability in mouse plasma up to 5 hrs; assay type: ADME, cell-free
# [7] = Stability in rat microsomes; assay type: ADME, Microsome
# [8] = tested on: Plasma; assay: Stability in human plasma up to 5 hrs; assay type: ADME, cell-free
# [9] = tested on: MCF7; assay: Antiproliferative activity against human MCF7 cells after 72 hrs by MTT assay; assay type: functional, cell-based
# How it was run: (§1)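 MTT proliferation assay. Cells were seeded at 1 × 10^4 per well and exposed to DMSO or compound at 0.1, 0.33, 1.0, 3.3 and 10 μM for 72 h. MTT reagent was added, and OD at 560 nm was read after 1 h at 37°C. Each concentration was tested in quadruplicate wells.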
# [10] = tested on: MDA-MB-231; assay: Antitumor activity against human MDA-MB-231 cells xenografted in nude mouse assessed as tumor growth inhibition at 10 mg/kg, ip daily for 10 days; assay type: functional, organism-based
# How it was run: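 Orthotopic model: female nude mice, 6–8 weeks old. MDA-MB-231 cells (1.0 × 10^6 in PBS) were injected into the no. 3 mammary fat pad, and mice were randomized into 4 groups. Once tumors reached 80–100 mm3, mice received 10 or 15 mg/kg daily by intraperitoneal injection in DMSO vehicle. Tumor volume (0.5 × L × W2) and body weight were measured daily. Mean ± SEM.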
# [11] = Stability in mouse microsomes; assay type: ADME, Microsome
# [12] = Toxicity in ip dosed ddYS mouse implanted with mouse ehrlich carcinoma cells administered once daily for 7 consecutive days measured for 40 days; assay type: organism-based; settings: in vivo
# [13] = tested on: MDA-MB-231; assay: Antiproliferative activity against human MDA-MB-231 cells after 72 hrs by MTT assay; assay type: functional, cell-based; how it was run: as §1
# [14] = Glutathione reactivity in pH 7.4 deuterated phosphate buffer assessed as reaction half life at 10 mg up to 10 mins in presence of 1.5 to 2 equiv of GSH by 1H NMR analysis; assay type: physicochemical
# [15] = Drug level in pH 7.4 deuterated phosphate buffer treated with oridonin at 10 mg up to 10 mins in presence of 1.5 to 2 equiv of GSH by HRMS analysis
# [16] = Potency index, ratio of oridonin IC50 to compound IC50 for human LX2 cells; assay type: functional
# [17] = Antiproliferative activity against human LX2 cells by alamar blue assay; assay type: functional, cell-based; settings: LX-2
# [18] = Drug level in pH 7.4 deuterated phosphate buffer treated with (2R,3'S,3a'R,3a1'R,6a'R,7'S,11'S,11a'S)-1-Acryloyl-7',11'-dihydroxy-5',5',8',8'-tetramethyldecahydro-2'H-spiro[aziridine-2,15'-[6a,11a](epoxymethano)[3,3a1]ethanophenanthro[1,10-de][1,3]-dioxin]-14'-one at 10 mg after 1 hr in presence of 1.5 to 2 equiv of GSH by HRMS analysis
# [19] = Glutathione reactivity in pH 7.4 deuterated phosphate buffer assessed as reaction half life at 10 mg up to 24 hrs in presence of 1.5 to 2 equiv of GSH by 1H NMR analysis; assay type: physicochemical; settings: pH 7.4, 24 h
# [20] = Glutathione reactivity in pH 7.4 deuterated phosphate buffer assessed as GSH adduct formation at 10 mg after 5 hrs in presence of 1.5 to 2 equiv of GSH by HRMS analysis
structure (smiles),measurement,setting,value
CC1(C)O[C@@H]2[C@H]3CC[C@H]4[C@@]56CO[C@@](O1)([C@@H](O)[C@@H]5C(C)(C)CC[C@@H]6O)[C@@]24C(=O)C3(N)CSCC(NC(=O)CC[C@H](N)C(=O)O)C(=O)NCC(=O)O (some centres undefined),Drug metabolism,[1],Metabolite detected
O=C(O)C1CN1 (centres undefined),Drug metabolism,[2],Metabolite detected
C=C1C(=O)[C@]23[C@H](O)[C@H]1CC[C@H]2[C@@]12CO[C@]3(O)[C@@H](O)[C@@H]1C(C)(C)CC[C@@H]2O [ORIDONIN],Stability,[3],Stable
same,Drug metabolism,[4],Metabolite detected
same,Stability,[5],Stable
same,Stability,[6],Stable
same,Stability,[7],Stable
same,Stability,[8],Stable
same,pIC50,"[9]; MCF7, 72 h",5.17
same,TGI,[10],Active
same,Stability,[11],Stable
same,LD50 at 960 h,[12],37.5 mg/kg
same,pIC50,"[13]; MDA-MB-231, 72 h",4.53
same,half-life,"[14]; deuterated phosphate buffer with glutathione (GSH), pH 7.4",< 1 min
CC1(C)CC[C@H](O)[C@]23CO[C@@](O)([C@@H](O)[C@H]12)[C@]12C(=O)C(CSCC(NC(=O)CC[C@H](N)C(=O)O)C(=O)NCC(=O)O)[C@H](CC[C@@H]31)[C@H]2O (some centres undefined),Drug metabolism,[15],Metabolite detected
CCC(=O)N1CC12C(=O)[C@@]13[C@@H]4OC(C)(C)O[C@@]15OC[C@@]1([C@H]([C@@H]5O)C(C)(C)CC[C@@H]1O)[C@@H]3CC[C@H]42 (some centres undefined),Activity,[9],inactive
same,Activity,[13],inactive
C=CCNc1nc2c(s1)CC(C)(C)[C@H]1[C@H](O)[C@]3(O)OC[C@@]21[C@@H]1CC[C@@H]2[C@@H](O)[C@@]13C(=O)C21CN1 (some centres undefined),Activity,[9],Active
same,Activity,[13],Active
C=C1C(=O)[C@@]23[C@@H]4OC(C)(C)O[C@@]25OC[C@@]2([C@H]([C@@H]5O)C(C)(C)CC[C@@H]2O)[C@@H]3CC[C@@H]14,t1/2,"[14]; gsh, pH 7.4, 10 min",< 1 min
C=C1C(=O)[C@]23[C@H](O)[C@H]1CC[C@H]2[C@]12C=CCC(C)(C)[C@H]1[C@H](O)[C@]3(O)OC2,Ratio IC50,[16],10
same,pIC50,[17],6.31
CC1(C)O[C@@H]2[C@H]3CC[C@H]4[C@@]56CO[C@@](O1)([C@@H](O)[C@@H]5C(C)(C)CC[C@@H]6O)[C@@]24C(=O)C31CN1C(=O)CCSC[C@H](NC(=O)CC[C@H](N)C(=O)O)C(=O)NCC(=O)O (some centres undefined),Drug metabolism,[18],Metabolite detected
C=CCNc1nc2c(s1)CC(C)(C)[C@H]1[C@H](O)[C@]3(O)OC[C@@]21[C@@H]1CC[C@@H]2[C@@H](O)[C@@]13C(=O)C21CN1C(=O)OCC1c2ccccc2-c2ccccc21 (some centres undefined),Activity,[9],Active
same,Activity,[13],Active
CC1(C)O[C@@H]2[C@H]3CC[C@H]4[C@@]56CO[C@@](O1)([C@@H](O)[C@@H]5C(C)(C)CC[C@@H]6O)[C@@]24C(=O)C31CN1 (some centres undefined),Stability,[3],Stable
same,Stability,[5],Stable
same,t1/2,[19],4 to 6 h
same,Stability,[6],Stable
same,Stability,[7],Stable
same,Stability,[8],Stable
same,Stability,[11],Stable
same,Drug metabolism,[20],Metabolite detected
C=C1C(=O)[C@]23[C@H](OC(=O)[C@H](C)N)[C@H]1CC[C@H]2[C@@]12CO[C@@]3(O)[C@@H](O)[C@@H]1C(C)(C)CC[C@@H]2O.O=C(O)C(F)(F)F,Drug metabolism,"[14]; in vitro, pH 7.4, 10 min",Metabolite_Detected
